In ChEMBL document CHEMBL1135904, “Toward an optimal joint recognition of the S1' subsites of endothelin converting enzyme-1 (ECE-1), angiotensin converting enzyme (ACE), and neutral endopeptidase (NEP)” (J Med Chem, 2002):

Experiments:
[1] = target: T1, Angiotensin-converting enzyme (Rattus norvegicus, UniProt P47820); test: Inhibition of Angiotensin I converting enzyme (ACE) purified from rat testis
T1 sequence (P47820 whole entry): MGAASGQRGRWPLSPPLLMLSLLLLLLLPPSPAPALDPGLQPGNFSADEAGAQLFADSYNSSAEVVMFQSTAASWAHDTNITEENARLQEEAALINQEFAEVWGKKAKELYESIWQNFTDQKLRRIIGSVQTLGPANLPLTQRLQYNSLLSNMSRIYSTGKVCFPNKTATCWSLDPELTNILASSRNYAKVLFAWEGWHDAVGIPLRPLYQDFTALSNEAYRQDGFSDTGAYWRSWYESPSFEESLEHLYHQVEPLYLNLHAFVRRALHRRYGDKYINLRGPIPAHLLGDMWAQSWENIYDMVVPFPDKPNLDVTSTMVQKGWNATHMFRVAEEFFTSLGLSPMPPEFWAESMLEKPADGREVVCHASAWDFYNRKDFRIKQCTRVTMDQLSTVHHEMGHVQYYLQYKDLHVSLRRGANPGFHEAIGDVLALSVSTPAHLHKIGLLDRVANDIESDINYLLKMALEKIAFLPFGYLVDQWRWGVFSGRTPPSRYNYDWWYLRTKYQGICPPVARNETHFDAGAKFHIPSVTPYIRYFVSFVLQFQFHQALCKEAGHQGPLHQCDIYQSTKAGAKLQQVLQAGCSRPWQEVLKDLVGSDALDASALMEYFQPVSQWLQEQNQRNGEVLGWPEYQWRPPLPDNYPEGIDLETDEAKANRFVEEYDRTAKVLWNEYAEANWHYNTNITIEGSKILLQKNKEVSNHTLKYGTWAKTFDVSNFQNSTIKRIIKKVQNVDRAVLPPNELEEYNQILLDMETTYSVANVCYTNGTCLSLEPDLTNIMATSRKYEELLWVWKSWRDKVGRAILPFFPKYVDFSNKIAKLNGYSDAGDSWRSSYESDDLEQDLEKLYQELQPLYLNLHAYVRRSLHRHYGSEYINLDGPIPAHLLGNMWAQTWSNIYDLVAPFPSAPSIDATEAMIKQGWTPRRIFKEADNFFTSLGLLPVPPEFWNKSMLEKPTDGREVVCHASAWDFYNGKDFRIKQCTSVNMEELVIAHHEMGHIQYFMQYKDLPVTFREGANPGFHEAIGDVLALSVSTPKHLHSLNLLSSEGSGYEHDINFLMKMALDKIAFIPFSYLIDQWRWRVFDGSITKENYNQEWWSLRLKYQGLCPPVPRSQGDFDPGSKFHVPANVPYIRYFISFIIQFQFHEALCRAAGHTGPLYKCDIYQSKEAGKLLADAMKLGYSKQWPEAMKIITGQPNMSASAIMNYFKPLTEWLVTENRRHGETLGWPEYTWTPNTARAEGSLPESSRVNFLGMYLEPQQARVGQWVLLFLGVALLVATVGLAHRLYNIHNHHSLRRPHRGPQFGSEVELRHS
In short: (§1)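 ACE purified from rat testis, final 0.02 pmol/100 µL, preincubated 10 min at 37 °C with or without various inhibitor concentrations in 50 mM Tris/HCl/NaCl 1% pH 7.4. Then 50 µM N-Cbz-Phe-His-Leu (Km 50 µM) added for 30 min. Stopped with 2 N NaOH and diluted with water. Released His-Leu measured fluorometrically.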

Neprilysin [2] = target: T2, Neprilysin (Oryctolagus cuniculus, UniProt P08049); test: Inhibition of neutral endopeptidase (NEP) isolated from rabbit kidney
T2 sequence (P08049 whole entry): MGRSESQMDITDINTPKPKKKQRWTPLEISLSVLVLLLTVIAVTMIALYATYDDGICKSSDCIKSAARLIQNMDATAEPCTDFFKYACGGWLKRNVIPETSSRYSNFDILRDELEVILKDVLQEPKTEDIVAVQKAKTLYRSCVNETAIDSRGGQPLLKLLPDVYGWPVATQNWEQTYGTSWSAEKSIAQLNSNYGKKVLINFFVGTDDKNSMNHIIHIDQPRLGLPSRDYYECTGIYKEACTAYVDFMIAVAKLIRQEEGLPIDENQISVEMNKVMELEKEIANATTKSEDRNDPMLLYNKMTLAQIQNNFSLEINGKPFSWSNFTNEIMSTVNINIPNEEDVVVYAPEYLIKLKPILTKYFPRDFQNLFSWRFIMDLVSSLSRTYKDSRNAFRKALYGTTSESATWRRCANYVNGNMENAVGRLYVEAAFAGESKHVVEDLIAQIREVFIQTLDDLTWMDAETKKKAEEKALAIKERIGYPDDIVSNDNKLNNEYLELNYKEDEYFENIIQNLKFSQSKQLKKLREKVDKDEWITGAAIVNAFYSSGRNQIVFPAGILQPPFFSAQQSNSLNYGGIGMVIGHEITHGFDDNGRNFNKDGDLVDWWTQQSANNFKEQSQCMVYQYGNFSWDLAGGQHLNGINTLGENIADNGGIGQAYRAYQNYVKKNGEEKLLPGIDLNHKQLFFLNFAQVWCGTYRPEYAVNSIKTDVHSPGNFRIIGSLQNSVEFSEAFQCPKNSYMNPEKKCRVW
In short: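 Rabbit kidney NEP purified to homogeneity, final 250 ng/mL, preincubated 10 min at 37 °C with or without rising inhibitor concentrations in 50 mM Tris-HCl pH 7.4. Then 50 µM DGPA (Dansyl-Gly-(p-NO2)Phe-β-Ala; Km 37 µM) added for 1 h. Stopped with DMSO. Fluorescence read at ex 340/em 530 nm.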

[3] = target: T3, Endothelin-converting enzyme 1 (Homo sapiens, UniProt P42892); test: Inhibition activity towards human recombinant Endothelin-converting enzyme 1 (hECE-1c) expressed in Cos-7 cells; format: cell-based
T3 sequence (P42892 whole entry): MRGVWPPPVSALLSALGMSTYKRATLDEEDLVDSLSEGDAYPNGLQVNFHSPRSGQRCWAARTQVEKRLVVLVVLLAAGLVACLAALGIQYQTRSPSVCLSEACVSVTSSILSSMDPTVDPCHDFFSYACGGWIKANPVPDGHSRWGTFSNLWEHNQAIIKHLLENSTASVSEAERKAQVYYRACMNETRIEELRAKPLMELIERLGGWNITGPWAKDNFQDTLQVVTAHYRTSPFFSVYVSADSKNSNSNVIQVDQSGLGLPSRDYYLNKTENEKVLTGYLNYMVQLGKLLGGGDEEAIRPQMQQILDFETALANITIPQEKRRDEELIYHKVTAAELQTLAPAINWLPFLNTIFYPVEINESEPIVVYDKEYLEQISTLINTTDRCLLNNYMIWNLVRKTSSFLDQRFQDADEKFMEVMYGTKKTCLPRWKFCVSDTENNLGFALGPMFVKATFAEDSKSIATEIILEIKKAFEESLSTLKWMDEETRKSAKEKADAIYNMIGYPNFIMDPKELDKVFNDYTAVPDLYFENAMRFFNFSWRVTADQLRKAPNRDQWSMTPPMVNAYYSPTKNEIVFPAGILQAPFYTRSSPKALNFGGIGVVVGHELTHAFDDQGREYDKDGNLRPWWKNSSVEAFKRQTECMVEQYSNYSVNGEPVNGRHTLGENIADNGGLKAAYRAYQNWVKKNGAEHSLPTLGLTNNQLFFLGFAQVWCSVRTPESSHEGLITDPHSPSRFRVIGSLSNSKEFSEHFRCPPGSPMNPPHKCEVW
In short: (§2)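 Recombinant human ECE-1c from Cos-7 cells, 4 µg total protein per well, preincubated 10 min at 37 °C in 50 mM tris-maleate pH 6-8 with or without rising inhibitor concentrations. Reaction started with 20 µM (Pya21-(p-NO2)Phe22)bigET(19-35) (Km 20 µM), run 1 h at 37 °C, stopped by cooling. Fluorescence read at ex 340/em 400 nm.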

Neprilysin [4] = target: T2, Neprilysin; test: Inhibition of neutral endopeptidase (NEP)
In short: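 NEP purified from rabbit kidney (final 250 ng/mL) preincubated 10 min at 37 °C with or without increasing inhibitor concentrations in 50 mM Tris-HCl pH 7.4. Reaction stopped after 1 h with DMSO.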

[5] = target: T3, Endothelin-converting enzyme 1; test: Inhibition of Endothelin-converting enzyme 1 (ECE); in short: as §2
[6] = target: T1, Angiotensin-converting enzyme; test: Inhibition of Angiotensin I converting enzyme (ACE); in short: as §1

Compound	Ki [1] [nM]	Ki (Neprilysin [2]) [nM]	Ki [3] [nM]	Ki (Neprilysin [4]) [nM]	Ki [6] [nM]	Ki [5] [nM]
C[C@@H](c1ccccc1)[C@@H](CS)C(=O)N[C@@H](Cc1c[nH]c2ccccc12)C(=O)O	33	2.4	200	–	–	–
O=C(O)[C@H](Cc1c[nH]c2ccccc12)NC(=O)[C@@H](CS)[C@H]1CCc2ccccc21	10	2.1	290	–	–	–
O=C(O)C(Cc1c[nH]c2ccccc12)NC(=O)C(CS)c1cccc2ccccc12 (stereo not given)	150	22	1560	–	–	–
CC(c1ccccc1)C(CS)C(=O)NC(Cc1c[nH]c2ccccc12)C(=O)O (stereo not given)	40	3	300	–	–	–
C[C@H](c1ccccc1)[C@@H](CS)C(=O)N[C@@H](Cc1c[nH]c2ccccc12)C(=O)O	290	5	580	–	–	–
O=C(O)C(Cc1c[nH]c2ccccc12)NC(=O)C(CS)C1CCCc2ccccc21 (stereo not given)	18	4.5	300	–	–	–
O=C(N[C@@H](Cc1c[nH]c2ccccc12)C(=O)O)C(CS)[C@@H]1CCCc2ccccc21 (stereo not given in full)	26	8	670	–	–	–
O=C(O)C(Cc1c[nH]c2ccccc12)NC(=O)C(CS)C(c1ccccc1)c1ccccc1 (stereo not given)	–	–	–	140	250	> 10000
C[C@@H](c1ccc(-c2ccccc2)cc1)[C@@H](CS)C(=O)N[C@@H](Cc1c[nH]c2ccccc12)C(=O)O	130	1.5	135	–	–	–
C[C@@H](c1ccccc1)[C@H](CS)C(=O)N[C@@H](Cc1c[nH]c2ccccc12)C(=O)O	15	2.5	780	–	–	–
C[C@H](CS)C(=O)N1CCC[C@H]1C(=O)O [CAPTOPRIL]	–	–	–	> 1000	–	> 10000
O=C(O)CNC(=O)C(CS)Cc1ccccc1 (stereo not given) [THIORPHAN]	–	–	–	–	> 100	> 10000

More lines, main results first:

Ki [1] [nM]	Ki (Neprilysin [2]) [nM]	Ki [3] [nM]	Ki (Neprilysin [4]) [nM]	Ki [6] [nM]	Compound	Ki [5] [nM]
170	27	680	–	–	O=C(O)[C@H](Cc1c[nH]c2ccccc12)NC(=O)[C@H](CS)[C@@H]1CCc2ccccc21	–
41	10	1140	–	–	O=C(O)[C@H](Cc1c[nH]c2ccccc12)NC(=O)[C@@H](CS)[C@@H]1CCc2ccccc21	–
43	0.7	26	–	–	O=C(O)[C@H](Cc1c[nH]c2ccccc12)NC(=O)[C@H](CS)[C@H]1CCc2ccccc21	–
–	–	–	2.2	> 10000	O=P(O)(O)C(CCc1cccc2ccccc12)N[C@@H](Cc1ccc(-c2ccccc2)cc1)c1nnn[nH]1 (stereo not given in full)	10.8
62	4.8	220	–	–	CC(c1ccc(-c2ccccc2)cc1)C(CS)C(=O)N[C@@H](Cc1c[nH]c2ccccc12)C(=O)O (stereo not given in full)	–
134	43	1240	–	–	O=C(O)[C@H](Cc1c[nH]c2ccccc12)NC(=O)[C@H](CS)[C@@H]1CCCc2ccccc21	–
150	35	900	–	–	O=C(O)C(Cc1c[nH]c2ccccc12)NC(=O)C(CS)c1cccc(-c2ccccc2)c1 (stereo not given)	–
65	30	110	–	–	C[C@H](c1ccc(-c2ccccc2)cc1)[C@H](CS)C(=O)N[C@@H](Cc1c[nH]c2ccccc12)C(=O)O	–
79	51	600	–	–	CC(c1cccc2ccccc12)C(CS)C(=O)NC(Cc1c[nH]c2ccccc12)C(=O)O (stereo not given)	–
330	5	190	–	–	C[C@H](c1ccc(-c2ccccc2)cc1)[C@@H](CS)C(=O)N[C@@H](Cc1c[nH]c2ccccc12)C(=O)O	–
76	3	250	–	–	O=C(O)[C@H](Cc1c[nH]c2ccccc12)NC(=O)[C@H](CS)[C@H]1CCCc2ccccc21	–
77	135	4150	–	–	O=C(O)C(Cc1c[nH]c2ccccc12)NC(=O)C(CS)c1ccc(-c2ccccc2)cc1 (stereo not given)	–
20	1.8	100	–	–	O=C(O)C(Cc1c[nH]c2ccccc12)NC(=O)C(CS)C1CCc2ccccc21 (stereo not given)	–
10	3	190	–	–	O=C(O)[C@H](Cc1c[nH]c2ccccc12)NC(=O)[C@@H](CS)[C@H]1CCCc2ccccc21	–
38	35	920	–	–	C[C@@H](c1ccc(-c2ccccc2)cc1)[C@H](CS)C(=O)N[C@@H](Cc1c[nH]c2ccccc12)C(=O)O	–
29	2.2	100	–	–	C[C@H](c1ccccc1)[C@H](CS)C(=O)N[C@@H](Cc1c[nH]c2ccccc12)C(=O)O	–
47	5.4	980	–	–	CC(c1ccc2ccccc2c1)C(CS)C(=O)NC(Cc1c[nH]c2ccccc12)C(=O)O (stereo not given)	–
